Measurements collected from several papers.
Compare with care: the assays were run in different laboratories.
ABHD6: Monoacylglycerol lipase ABHD6 (ABHD6, Homo sapiens, UniProt Q9BV23)
Cathepsin F: Cathepsin F (Homo sapiens, UniProt Q9UBX1)
HTR5A: 5-hydroxytryptamine receptor 5A (HTR5A, Homo sapiens, UniProt P47898)

Compound	target	observed	action	technique	concentration	setting	inhibition
C#Cc1n[nH]c2c(-c3cn([C@@H](C)c4ccccn4)c(=O)[nH]c3=O)cc(F)cc12	RAC-beta serine/threonine-protein kinase (AKT2, Homo sapiens, UniProt P31751)	enzyme activity	inhibitor	–	0.1 µM	–	3.8%
COc1ccccc1N(C)C(=O)Oc1nsnc1N1CCCCC1	ABHD6	enzyme activity	inhibitor	fluorescence	1 µM	lysate	11%
Cn1cc(-c2cc(F)cc(N3CCn4c(cc5c4CCCC5)C3=O)c2CO)cc(Nc2ccc(N3CCN(C4COC4)CC3)cn2)c1=O	Casein kinase II subunit alpha (CSNK2A1, Homo sapiens, UniProt P68400)	enzyme activity	inhibitor	–	0.1 µM	–	18%
CN(C)C(=O)COC(=O)Cc1ccc(OC(=O)c2ccc(NC(=N)N)cc2)cc1	Cathepsin F	enzyme activity	inhibitor	–	10 µM	–	0%
CN(C)C(=O)Oc1nsnc1N1CCCCC1	ABHD6	enzyme activity	inhibitor	fluorescence	1 µM	lysate	10%
CN(CCN1CCC(OC(=O)Nc2ccccc2-c2ccccc2)CC1)C(=O)c1ccc(CN2CCC(C(N)=O)CC2)cc1	Histamine H2 receptor (Cavia porcellus, UniProt P47747)	ligand displacement	–	radioligand	1 µM	–	22%
COc1cc2c3c(c1OC)-c1cc4c(cc1CC3N(C)CC2)OCO4 (racemic)	HTR5A	ligand displacement	–	radioligand	10 µM	–	92.8%
c1ccc(C(NCCNC(c2ccccc2)c2ccccc2)c2ccccc2)cc1	D(4) dopamine receptor (DRD4, Homo sapiens, UniProt P21917, del265-296)	cell-free assay	–	–	10 µM	–	10%
CCOC(=O)c1ccc(OC(=O)CCCCCNC(=N)N)cc1	Cathepsin F	enzyme activity	inhibitor	–	10 µM	–	2%
CCN(CC)CCCC[C@H](NC(=O)[C@H](CC(C)C)NC(=O)[C@H](C)NC(=O)[C@H](Cc1ccccc1)NC(=O)c1ccc(C(C)(C)C)cc1)C(=O)N[C@@H](CO)C(=O)OC	HTR5A	ligand displacement	–	radioligand	10 µM	–	7%
Cn1cc(-c2cccc(N3CCc4c(sc5c4CC(C)(C)C5)C3=O)c2CO)cc(Nc2ccncn2)c1=O	Mast/stem cell growth factor receptor Kit (KIT, Homo sapiens, UniProt P10721, V654A)	enzyme activity	inhibitor	–	1 µM	–	-7%
COc1ccc(S(=O)(=O)N2CCCCC2)cc1C	D(4) dopamine receptor (DRD4, Homo sapiens, UniProt P21917)	ligand displacement	–	radioligand	10 µM	–	< 30%
N=C(N)c1ccc2cc(OC(=O)c3ccc(N=C(N)N)cc3)ccc2c1	Cathepsin F	enzyme activity	inhibitor	–	10 µM	–	0%
